Results taken from ChEMBL document CHEMBL1131471, “N-[trans-2-[[2'-(acetylamino)cyclohexyl]oxy]acetyl]-L-alanyl-D-glutamic acid: a novel immunologically active carbocyclic muramyl dipeptide analogue” (1998).

Experiments:
Mus musculus [1] = test: Compound was tested for its ability to enhance nonspecific resistance to expt. fungal infection in mice immunosuppressed with cyclophosphamide and infected with candida albicans at 3x10 mg/kg/day; survival increase = 0/6; assay type: functional
Method in brief: (§1)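 Groups of 10 mice in a controlled room. Test substance or vehicle (distilled water) was given ip on days 1, 3 and 5. Cyclophosphamide 30 mg/kg po was given on days 2, 4 and 6. One hour after the last cyclophosphamide dose, mice were challenged with C. albicans at a level set for 70–90% mortality within 10 days in vehicle controls. Survival over 10 days was scored as (treated − CP-only survivors)/(unsuppressed control − CP-only survivors).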

Mus musculus [2] = test: Compound was tested for its ability to enhance nonspecific resistance to expt. fungal infection in mice immunosuppressed with cyclophosphamide and infected with candida albicans at 3x 0.1 mg/kg/day; survival increase = 0/6; assay type: functional; method in brief: as §1
Mus musculus [3] = test: Compound was tested for its ability to enhance nonspecific resistance to expt. fungal infection in mice immunosuppressed with cyclophosphamide and infected with candida albicans at 3x1 mg/kg/day; survival increase = 1/6; assay type: functional; method in brief: as §1
Mus musculus [4] = test: Compound was tested for its ability to enhance nonspecific resistance to expt. fungal infection in mice immunosuppressed with cyclophosphamide and infected with candida albicans at 3x100 mg/kg/day; survival increase = 0/6; assay type: functional; method in brief: as §1
Mus musculus [5] = test: Compound was tested for its ability to enhance nonspecific resistance to expt. fungal infection in mice immunosuppressed with cyclophosphamide and infected with candida albicans at 3x10 mg/kg/day; survival increase = 2/6; assay type: functional; method in brief: as §1
Mus musculus [6] = test: Compound was tested for its ability to enhance nonspecific resistance to expt. fungal infection in mice immunosuppressed with cyclophosphamide and infected with candida albicans at 3x100 mg/kg/day; survival increase = 2/6; assay type: functional; method in brief: as §1
Mus musculus [7] = test: Compound was tested for its ability to enhance nonspecific resistance to expt. fungal infection in mice immunosuppressed with cyclophosphamide and infected with candida albicans at 3x 0.1 mg/kg/day;survival increase = 0/6; assay type: functional; method in brief: as §1
Mus musculus [8] = test: Compound was tested for its ability to enhance nonspecific resistance to expt. fungal infection in mice immunosuppressed with cyclophosphamide and infected with candida albicans at 3x100 mg/kg/day; survival increase = 1/6; assay type: functional; method in brief: as §1
Mus musculus [9] = test: Compound was tested for its ability to enhance nonspecific resistance to expt. fungal infection in mice immunosuppressed with cyclophosphamide and infected with candida albicans at 3x1 mg/kg/day; survival increase = 0/6; assay type: functional; method in brief: as §1
Mus musculus [10] = species: Mus musculus; test: Compound was tested for immunomodulatory effect on macrophage activation with costimulation with PMA measured as UV absorption difference with test sample at 0.25 microg daily dose and blank/mg of cell protein in mouse; assay type: functional
Method in brief: (§2)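 Female HAN–NmRi mice got thioglycolate ip plus the dose ip (0.5 mL) daily for 3 days and were killed on day 4. Peritoneal cells were washed out, erythrocytes lysed hypo-osmotically, and cells plated at 1.5 × 10^6/mL. They adhered for 2 h and nonadherent cells were rinsed off. Macrophages were given 160 μM ferricytochrome c in HBSS, with or without 200 nM PMA; the blank added 340 U/mL SOD. After 90 min at 37 °C, absorbance was read at […].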

Mus musculus [11] = species: Mus musculus; test: Compound was tested for immunomodulatory effect on macrophage activation with costimulation with PMA measured as UV absorption difference with test sample at 2.5 microg daily dose and blank/mg of cell protein in mouse; assay type: functional; method in brief: as §2
Mus musculus [12] = species: Mus musculus; test: Compound was tested for immunomodulatory effect on macrophage activation with costimulation with PMA measured as UV absorption difference with test sample at 25 microg daily dose and blank/mg of cell protein in mouse; assay type: functional; method in brief: as §2
Mus musculus [13] = species: Mus musculus; test: Compound was tested for immunomodulatory effect on macrophage activation without costimulation with PMA measured as UV absorption difference with test sample at 0.25 microg daily dose and blank/mg of cell protein in mouse; assay type: functional; method in brief: as §2
Mus musculus [14] = species: Mus musculus; test: Compound was tested for immunomodulatory effect on macrophage activation without costimulation with PMA measured as UV absorption difference with test sample at 2.5 microg daily dose and blank/mg of cell protein in mouse; assay type: functional; method in brief: as §2
Mus musculus [15] = species: Mus musculus; test: Compound was tested for immunomodulatory effect on macrophage activation without costimulation with PMA measured as UV absorption difference with test sample at 25 microg daily dose and blank/mg of cell protein in mouse; assay type: functional; method in brief: as §2
Mus musculus [16] = species: Mus musculus; test: Compound was tested for blast transformation ability of lymphocytes, stimulated in vitro with Concanavalin A expressed as amount of [3H]-thymidine incorporated in lymphocyte DNA at 0.25 microg daily dose in mouse; assay type: functional
Method in brief: (§3)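 Female HAN–NmRi mice (3–4 weeks, 17–20 g) got 1 mL thioglycolate ip, then the dose in 0.5 mL ip one hour later, repeated on days 2 and 3. On day 4, spleen lymphocytes were taken at 1 × 10^6/mL in RPMI 1640 with 10% FCS and stimulated with Con A at 16, 8 or 4 μg/mL for 2 days at 37 °C, 5% CO2. [3H]thymidine was then added for 16 h and counted by β-counter. Results are cpm, n = 5.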

Mus musculus [17] = species: Mus musculus; test: Compound was tested for blast transformation ability of lymphocytes, stimulated in vitro with Concanavalin A expressed as amount of [3H]thymidine incorporated in lymphocyte DNA at 2.5 microg daily dose in mouse; assay type: functional; method in brief: as §3
Mus musculus [18] = species: Mus musculus; test: Compound was tested for blast transformation ability of lymphocytes, stimulated in vitro with Concanavalin A expressed as amount of [3H]thymidine incorporated in lymphocyte DNA at 25 microg daily dose in mouse; assay type: functional; method in brief: as §3
Mus musculus [19] = species: Mus musculus; test: Compound was tested for its effect on number of B-cells at 0.25 microg daily dose in mouse; assay type: functional, B-cell
Method in brief: (§4)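 Female HAN–NmRi mice (3–4 weeks) got thioglycolate ip and the dose ip in 0.5 mL on days 1–3, and spleens were taken on day 4. B cells were stained with FITC goat anti-mouse IgG. T cells were stained with rat anti-Thy-1 and then FITC goat anti-rat Ig. Cells were counted by fluorescence microscopy and reported in millions as mean ± SEM with p values.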

Mus musculus [20] = species: Mus musculus; test: Compound was tested for its effect on number of B-cells at 2.5 microg daily dose in mouse; assay type: functional, B-cell; method in brief: as §4
Mus musculus [21] = species: Mus musculus; test: Compound was tested for its effect on number of B-cells at 25 microg daily dose in mouse; assay type: functional, B-cell; method in brief: as §4
Mus musculus [22] = species: Mus musculus; test: Compound was tested for its effect on number of T cells at 0.25 microg daily dose in mouse; assay type: functional, T-cell; method in brief: as §4
Mus musculus [23] = species: Mus musculus; test: Compound was tested for its effect on number of T cells at 2.5 microg daily dose in mouse; assay type: functional, T-cell; method in brief: as §4
Mus musculus [24] = species: Mus musculus; test: Compound was tested for its effect on number of T cells at 25 microg daily dose in mouse; assay type: functional, T-cell; method in brief: as §4
Mus musculus [25] = species: Mus musculus; test: Compound was tested for its effect on number of peritoneal macrophages at 0.25 microg daily dose in mouse; assay type: functional
Method in brief: (§5)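 Female HAN–NmRi mice got thioglycolate ip and the dose ip (0.5 mL) daily for 3 days. On day 4, peritoneal cells were washed out with ice-cold RPMI 1640. Macrophages were counted with trypan blue in a Neubauer chamber, excluding contaminating cells by morphology, and reported in millions as mean ± SEM.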

Mus musculus [26] = species: Mus musculus; test: Compound was tested for its effect on number of peritoneal macrophages at 2.5 microg daily dose in mouse; assay type: functional; method in brief: as §5
Mus musculus [27] = species: Mus musculus; test: Compound was tested for its effect on number of peritoneal macrophages at 25 microg daily dose in mouse; assay type: functional; method in brief: as §5
Mus musculus [28] = species: Mus musculus; test: Compound was tested for its effect on number of total spleen cells at 0.25 microg daily dose in mouse; assay type: functional; method in brief: as §4
Mus musculus [29] = species: Mus musculus; test: Compound was tested for its effect on number of total spleen cells at 2.5 microg daily dose in mouse; assay type: functional; method in brief: as §4
Mus musculus [30] = species: Mus musculus; test: Compound was tested for its effect on number of total spleen cells at 25 microg daily dose in mouse; assay type: functional; method in brief: as §4
Mus musculus [31] = test: Compound was tested for its ability to enhance nonspecific resistance to expt. fungal infection in mice immunosuppressed with cyclophosphamide and infected with candida albicans at 3x10 mg/kg/day; survival increase = 1/6; assay type: functional; method in brief: as §1
Mus musculus [32] = test: Compound was tested for its ability to enhance nonspecific resistance to expt. fungal infection in mice immunosuppressed with cyclophosphamide and infected with candida albicans at 3x30 mg/kg/day; survival increase = 1/6; assay type: functional; method in brief: as §1
Mus musculus [33] = test: Compound was tested for its ability to enhance nonspecific resistance to expt. fungal infection in mice immunosuppressed with cyclophosphamide and infected with candida albicans at 3x 0.1 mg/kg/day; survival increase = 2/6; assay type: functional; method in brief: as §1
Mus musculus [34] = test: Compound was tested for its ability to enhance nonspecific resistance to expt. fungal infection in mice immunosuppressed with cyclophosphamide and infected with candida albicans at 3x10 mg/kg/day; survival increase = 3/6; assay type: functional; method in brief: as §1
Mus musculus [35] = test: Compound was tested for its ability to enhance nonspecific resistance to expt. fungal infection in mice immunosuppressed with cyclophosphamide and infected with candida albicans at 3x100 mg/kg/day; survival increase = 3/6; assay type: functional; method in brief: as §1
Mus musculus [36] = test: Compound was tested for its ability to enhance nonspecific resistance to expt. fungal infection in mice immunosuppressed with cyclophosphamide and infected with candida albicans at 3x1 mg/kg/day; survival increase = 2/6; assay type: functional; method in brief: as §1
Mus musculus [37] = test: Compound was tested for its ability to enhance nonspecific resistance to expt. fungal infection in mice immunosuppressed with cyclophosphamide and infected with candida albicans at 3x30 mg/kg/day; survival increase = 3/6; assay type: functional; method in brief: as §1
Mus musculus [38] = test: Compound was tested for its ability to enhance nonspecific resistance to expt. fungal infection in mice immunosuppressed with cyclophosphamide and infected with candida albicans at 3x1 mg/kg/day; survival increase = 3/6; assay type: functional; method in brief: as §1
Mus musculus [39] = test: Compound was tested for its ability to enhance nonspecific resistance to expt. fungal infection in mice immunosuppressed with cyclophosphamide and infected with candida albicans at 3x 0.1 mg/kg/day; survival increase = 3/6; assay type: functional; method in brief: as §1

## CC(=O)N[C@@H]1CCCC[C@H]1OCC(=O)N[C@@H](C)C(=O)N[C@H](CCC(=O)O)C(N)=O
Mus musculus [1]
  Survival increase: 0
Mus musculus [2]
  Survival increase: 0
Mus musculus [3]
  Survival increase: 1
Mus musculus [4]
  Survival increase: 0

## CC(=O)N[C@H]1CCCC[C@@H]1OCC(=O)N[C@@H](C)C(=O)N[C@H](CCC(=O)O)C(=O)O
Mus musculus [5]
  Survival increase: 2
Mus musculus [2]
  Survival increase: 0
Mus musculus [3]
  Survival increase: 1
Mus musculus [6]
  Survival increase: 2

## CC(=O)N[C@H]1CCCC[C@@H]1OCC(=O)N[C@@H](C)C(=O)N[C@H](CCC(=O)O)C(N)=O
Mus musculus [1]
  Survival increase: 0
Mus musculus [7]
  Survival increase: 0
Mus musculus [8]
  Survival increase: 1
Mus musculus [9]
  Survival increase: 0

## CC(=O)NC1CCCCC1OCC(=O)N[C@@H](C)C(=O)N[C@H](CCC(=O)O)C(=O)O (stereo partly drawn)
Mus musculus [10]
  Macrophage activation: 1298
Mus musculus [11]
  Macrophage activation: 1494
Mus musculus [12]
  Macrophage activation: 1709
Mus musculus [13]
  Macrophage activation: 237
Mus musculus [14]
  Macrophage activation: 431
Mus musculus [15]
  Macrophage activation: 489
Mus musculus [16]
  Amount of [3H]thymidine: 10780 c.p.m.
Mus musculus [17]
  Amount of [3H]thymidine: 16830 c.p.m.
Mus musculus [18]
  Amount of [3H]thymidine: 25990 c.p.m.
Mus musculus [19]
  Number: 18.42 millions
Mus musculus [20]
  Number: 23.76 millions
Mus musculus [21]
  Number: 20.5 millions
Mus musculus [22]
  Number: 11.7 millions
Mus musculus [23]
  Number: 12.88 millions
Mus musculus [24]
  Number: 9.72 millions
Mus musculus [25]
  Number: 2.58 millions
Mus musculus [26]
  Number: 2.87 millions
Mus musculus [27]
  Number: 0.92 millions
Mus musculus [28]
  Number: 5.66 millions
Mus musculus [29]
  Number: 8.14 millions
Mus musculus [30]
  Number: 9.93 millions

## CCCCCC(=O)NC1CCCCC1OCC(=O)N[C@@H](C)C(=O)N[C@H](CCC(=O)O)C(N)=O (stereo partly drawn)
Mus musculus [31]
  Survival increase: 1
Mus musculus [2]
  Survival increase: 0
Mus musculus [32]
  Survival increase: 1
Mus musculus [9]
  Survival increase: 0

## CC(=O)N[C@@H]1CCCC[C@H]1OCC(=O)N[C@@H](C)C(=O)N[C@H](CCC(=O)O)C(=O)O
Mus musculus [33]
  Survival increase: 2
Mus musculus [3]
  Survival increase: 1
Mus musculus [34]
  Survival increase: 3
Mus musculus [35]
  Survival increase: 3

## C[C@H](NC(=O)C1(C)OC2(C)CCCCC2(C)NC1=O)C(=O)N[C@H](CCC(=O)O)C(=O)O (stereo partly drawn)
Mus musculus [1]
  Survival increase: 0
Mus musculus [2]
  Survival increase: 0
Mus musculus [6]
  Survival increase: 2
Mus musculus [9]
  Survival increase: 0

## CCCCCCCCCCCC(=O)NC1CCCCC1OCC(=O)N[C@@H](C)C(=O)N[C@H](CCC(=O)O)C(N)=O (stereo partly drawn)
Mus musculus [36]
  Survival increase: 2
Mus musculus [2]
  Survival increase: 0
Mus musculus [34]
  Survival increase: 3
Mus musculus [37]
  Survival increase: 3

## CC(C)(N1CC1C#N)N1CC1C(N)=O (stereo not drawn) [AZIMEXON]
Mus musculus [38]
  Survival increase: 3
Mus musculus [39]
  Survival increase: 3
Mus musculus [34]
  Survival increase: 3
Mus musculus [35]
  Survival increase: 3
